Source: PubChem
An excerpt weighted towards active compounds, which were near 2.7% of everything screened.
OX1R antag-1: OX1R (human) antagonism. O43613. 1.8% of 330,000 active. AID 485270. inhibition, % at 6.6 µM. OX1R-expressing cells, FRET antagonist read-out; in the data active means inhibition mostly above about 38%, no sharp cut-off; inactive means mostly below about 40%
OXTR potentiate: potentiates the human oxytocin receptor response; P30559; CHO-OTR cells, Fluo-8 calcium fluorescence, potentiator mode; 0% = oxytocin EC15, 100% = EC100; activation, % at 3 µM; 0.061% of 320,000 active; AID 2445;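 active means activation above that plate's cutoff, the mean activation of tested compounds plus 3 SD, cut at about 6.6% in these data, passing the limit was not always enough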
Target sequence (P30559 whole entry, looked up): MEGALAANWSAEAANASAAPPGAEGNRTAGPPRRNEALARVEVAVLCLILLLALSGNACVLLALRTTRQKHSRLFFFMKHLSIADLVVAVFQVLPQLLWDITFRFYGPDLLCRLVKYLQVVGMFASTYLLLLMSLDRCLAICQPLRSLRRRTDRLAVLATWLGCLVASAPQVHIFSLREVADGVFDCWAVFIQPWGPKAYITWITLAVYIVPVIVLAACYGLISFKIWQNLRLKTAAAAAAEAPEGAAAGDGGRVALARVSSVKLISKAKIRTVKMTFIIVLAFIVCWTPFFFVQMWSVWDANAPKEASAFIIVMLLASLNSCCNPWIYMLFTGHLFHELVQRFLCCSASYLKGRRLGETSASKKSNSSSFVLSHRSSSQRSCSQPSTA
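System: human OTR in CHO cells; Also added: sub-maximal oxytocin, roughly EC15; Timing: compound 6 min at room temperature before oxytocin, 100 s read; Technique: Fluo-8 intracellular calcium fluorescence, ex 470-495, em 515-575 nm; Controls: oxytocin EC15 low and EC100 high; Replication: singlicate.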
CHO parental Ca: counter-screen: ATP calcium response change in parental CHO cells. 0.63% of 330,000 active. parental CHO-K1, ATP-induced calcium, Fluo-8 fluorescence. inhibition, % at 5.6 µM;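 active means inhibition above that plate's mean sample inhibition plus 3 SD, cut at about 26% in these data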
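Material: parental CHO cells / Compound: single nominal dose of 5.6 µM per compound / Signal: Fluo-8 fluorescence / Replicates: singlicate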
OXTR ag: human OXTR agonism; P30559; CHO-OTR cells, Fluo-8 calcium fluorescence; normalized: DMSO 0%, oxytocin 100%; activation, % at 3 µM; 0.32% of 320,000 active; AID 2435;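 active means activation above the mean of all tested compounds plus 3 SD, cutoff set per screening run, cut at about 20% in these data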;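 further: peak over basal fluorescence ratio from a 100 s FLIPR kinetic read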
OX1R antag-2: human HCRTR1 antagonism; O43613; CHO/OX1R cells, Fluo-8 calcium fluorescence, orexin A; inhibition, % at 5 µM; 0.43% of 330,000 active;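 active means inhibition above its plate's threshold, mean inhibition of all tested compounds on the plate plus 3 SD, cut at about 37% in these data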
V1aR counter: counter-screen for oxytocin receptor agonists: human V1a receptor agonists; AID 2797; activation, % at 3 µM; CHO-V1R cells, Fluo-8 calcium fluorescence, agonist mode; 0% DMSO, 100% 3 nM vasopressin; 0.25% of 320,000 active;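 active means activation above the mean activation of all tested compounds plus 3 SD, per screening run, cut at about 20% in these data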;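 further: signal is peak over basal fluorescence ratio across a 100 second FLIPR read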
OXTR pot cf: confirmation of human oxytocin receptor potentiators | shares compounds with OXTR potentiate | CHO-OTR cells, Fluo-8 calcium fluorescence, potentiation; scaled from low-dose to maximal oxytocin | activation, % at 3 µM | 180 tested, under 10 active;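 active means mean percent activation over triplicates above a cutoff set from solvent-only control plates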;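 further: compounds tested in the presence of an EC15 dose of oxytocin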
Large screens that a line does not name were inactive (follow-up assays come after a bar, where shown).

CC[N+](C)(C)CC/C=C1/c2ccccc2Sc2ccc(Cl)cc21	none
Cc1cc(C)n(C(C)Sc2ccccc2)n1 (configuration not stated)	OXTR potentiate 14 | OXTR pot cf inactive
CC1CCCCC1NC(=O)CCS(=O)(=O)c1cc2c(cc1Cl)NC(=O)CO2 (configuration not stated)	OXTR potentiate 25 | OXTR pot cf inactive
CC(Sc1ccc(Cl)cc1)C(=O)NCc1ccc2c(c1)OCO2 (configuration not stated)	OXTR potentiate 9.4 | OXTR pot cf inactive
CCOC(=O)c1c(C)nc2c(c1-c1cc(OC)c(OC)c(OC)c1)C(=O)c1ccccc1-2	OXTR potentiate 10.7 | OXTR pot cf inactive
CC(=O)NNC(=S)NC(=O)c1cccc([N+](=O)[O-])c1	none
CC(=O)Nc1ccc(S(=O)(=O)N(C)CC(=O)N/N=C/c2cccc(O)c2)cc1	OXTR potentiate 15 | OXTR pot cf inactive
CSc1nnc(-c2cccn(Cc3ccccc3)c2=O)o1	none
COc1ccccc1-c1nc2s/c(=C\c3cccs3)c(=O)n2n1	none
CN(CC(=O)Nc1cccc(F)c1)C(=O)c1cc(S(=O)(=O)N(C)C)ccc1N1CCCC1	none
O=C(NCCCN1CCOCC1)C(=O)N/N=C/c1ccccc1	none
Cc1cccc2c(C(=O)O)cc(-c3cccnc3)nc12	none
CC(C)C[C@H](NC(=O)C1CC(=O)N(c2ccc(F)cc2)C1)C(=O)N1CCCCC1 (some centres not stated)	none
O=C(Nc1ccc(C(=O)N2CCCCC2)cc1)c1ccc([N+](=O)[O-])cc1	none
COc1cc(OC)cc(C(=O)NCC(=O)N2CCN(S(=O)(=O)c3ccccc3F)CC2)c1	OXTR potentiate 14 | OXTR pot cf inactive
CN(CC(=O)NCc1ccncc1)S(=O)(=O)c1ccc(F)cc1	OXTR potentiate 12 | OXTR pot cf inactive
CCOc1ccc(OCC)c(Nc2cc(C)nc3ncnn23)c1	OXTR potentiate 16 | OXTR pot cf inactive
Cc1ccc(NC(=O)C2CCC(CNC(=O)[C@@H]3Cc4ccccc4CN3)CC2)cc1 (some centres not stated)	none
O=C(NC1CCCC1)c1cc2c(=O)n3ccccc3nc2s1	none
CCN(CC)CCCNC(=O)C1CCN(c2ncnc3c2sc2cccc(F)c23)CC1	none
O=c1c(O)c(-c2ccc(O)c(O)c2)oc2cc(O)cc(O)c12	OXTR potentiate 21 | OXTR pot cf 7.2
O=C(NC1CCCCC1)C1CCCN1S(=O)(=O)c1ccc(F)cc1 (configuration not stated)	none
CCOc1ccc(NC(=O)c2ccc3c(c2)N(Cc2ccc(F)cc2)C(=O)CS3=O)cc1 (configuration not stated)	OXTR potentiate 12 | OXTR pot cf inactive
CS(=O)(=O)Nc1ccc(C(=O)NCc2ccccn2)cc1	none
CCn1cc(C(=O)NCC(OC)OC)c(=O)c2cc(S(=O)(=O)N3CCOCC3)ccc21	OXTR potentiate 13 | OXTR pot cf inactive
O=C1c2oc3ccccc3c(=O)c2C(c2ccc(O)cc2)N1c1nccs1 (configuration not stated)	none
CCOC(=O)C1(CCCc2ccccc2)CCN(S(=O)(=O)N(C)C)CC1	none
COC(=O)C1CCCCN1C(=O)c1cc(COc2cccc3cccnc23)on1 (configuration not stated)	none
COC(=O)C(C)NC(=O)c1cn(-c2ccccc2OC)c(=O)c2ccccc12 (configuration not stated)	none
COc1ccc(Nc2nnc(-c3ccc(C)cc3)c3ccccc23)cc1C(=O)N1CCCCC1	OXTR potentiate 17 | OXTR pot cf inactive
Cc1oc(-c2ccc(Cl)cc2)nc1CS(=O)CC(=O)NCc1ccco1 (configuration not stated)	OXTR potentiate 7.9 | OXTR pot cf inactive
O=C(NCCc1ccccc1)NC1CCCCC1	OXTR potentiate 11.6 | OXTR pot cf inactive
CC1=C(C(=O)OC(C)C)C(c2cccs2)NC(=O)N1 (configuration not stated)	OXTR potentiate 9.9 | OXTR pot cf inactive
O=C(NC1CCCCC1)C1CCN(S(=O)(=O)c2cccc3cccnc23)CC1	OXTR potentiate 14.5 | OXTR pot cf inactive
O=c1cc(-c2ccc(O)cc2)oc2ccc3ccccc3c12	none
COc1ccc(NS(=O)(=O)c2cccc(C(=O)N/N=C/c3cn(-c4ccccc4)nc3-c3ccc(OC)cc3)c2)cc1	OXTR potentiate 8.9 | OXTR pot cf inactive
COC(=O)c1c(C)noc1-c1snnc1C	OXTR potentiate 10.7 | OXTR pot cf inactive
CC(=O)Nc1ccc(NC(=O)CSc2nnc3ccc(-c4ccccn4)nn23)cc1	none
O=C(COc1ccccc1Cl)NNC(=O)c1ccc2nc[nH]c2c1	none
CSc1nc2ccc(NC(=O)c3ccco3)cc2s1	none
Cc1c(C(=O)NCc2ccccn2)oc2c(Cl)cccc12	OXTR potentiate 13 | OXTR pot cf inactive
COc1ccccc1NC(=O)COC(=O)[C@@H]1CCCN1C(=O)c1cccs1	none
CCCN(c1nc(C)cc(OC)n1)S(=O)(=O)c1ccccc1	OXTR potentiate 13 | OXTR pot cf inactive
Cc1cc(C)n(-c2cc(C(C)(C)C)nc3c(-c4ccc(Cl)cc4)cnn23)n1	OXTR potentiate 13 | OXTR pot cf 7.8
COc1cccc(-n2cnc3scc(-c4cccs4)c3c2=O)c1	none
COc1ccc(N=Cc2nc(-c3ccco3)oc2O)cc1	none
O=[N+]([O-])c1ccc(Oc2ccc(Oc3ccc(C(F)(F)F)cn3)cc2)nc1	none
COc1ccc(-c2nnc(Nc3ccc(OC)c(C(=O)N4CCCCC4)c3)c3ccccc23)cc1	OXTR potentiate 13.0 | OXTR pot cf inactive
COc1cc(Nc2cc(C)nc3ncnn23)cc(OC)c1	OXTR potentiate 6.4 | OXTR pot cf inactive
CC(=O)c1cc(CN2CCN(C(C)C)C(CCO)C2)cs1 (configuration not stated)	OXTR potentiate 12.2 | OXTR pot cf inactive
CC(NC(=O)/C(C#N)=C/c1ccc(C(=O)O)cc1)c1ccccc1 (configuration not stated)	OXTR potentiate 13 | OXTR pot cf inactive
CCOC(=O)C1=C(CNCCOc2ccc(OC)cc2)NC(=O)NC1c1ccc2c(c1)OCO2 (configuration not stated)	OXTR potentiate 10 | OXTR pot cf inactive
CCN1C(=O)N(CC)c2cccc3cccc1c23	OXTR potentiate 11.4 | OXTR pot cf inactive
